The source of these data is ChEMBL document CHEMBL4814002, “Synthesis, biological evaluation, and docking studies of novel pyrrolo[2,3-b]pyridine derivatives as both ectonucleotide pyrophosphatase/phosphodiesterase inhibitors and antiproliferative agents” (Eur J Med Chem, 2021).

For assay [1], the system named is MCF7. Description: Antiproliferative activity against human MCF7 cells assessed as reduction in cell growth at 10 uM incubated for 24 hrs by MTT assay relative to control. In kind it is functional. In outline:
(§1)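 MTT assay. Cells seeded at 4 × 10^4 per well and incubated overnight. Treated 24 h; DMSO served as negative control and doxorubicin as positive control. MTT dye 0.5 mg/mL added for 2 h at 37 °C, formazan dissolved in DMSO, absorbance read at 570 nm. Single-concentration screen at 10; dose-dependent dilutions gave IC50. WI-38 fibroblasts grown in DMEM with 10% FBS and 1% penicillin/streptomycin. Triplicate means ± S.E.M.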

The target in assay [2] is T1, Ectonucleotide pyrophosphatase/phosphodiesterase family member 1 (Homo sapiens, UniProt P22413).
T1 sequence (P22413 whole entry): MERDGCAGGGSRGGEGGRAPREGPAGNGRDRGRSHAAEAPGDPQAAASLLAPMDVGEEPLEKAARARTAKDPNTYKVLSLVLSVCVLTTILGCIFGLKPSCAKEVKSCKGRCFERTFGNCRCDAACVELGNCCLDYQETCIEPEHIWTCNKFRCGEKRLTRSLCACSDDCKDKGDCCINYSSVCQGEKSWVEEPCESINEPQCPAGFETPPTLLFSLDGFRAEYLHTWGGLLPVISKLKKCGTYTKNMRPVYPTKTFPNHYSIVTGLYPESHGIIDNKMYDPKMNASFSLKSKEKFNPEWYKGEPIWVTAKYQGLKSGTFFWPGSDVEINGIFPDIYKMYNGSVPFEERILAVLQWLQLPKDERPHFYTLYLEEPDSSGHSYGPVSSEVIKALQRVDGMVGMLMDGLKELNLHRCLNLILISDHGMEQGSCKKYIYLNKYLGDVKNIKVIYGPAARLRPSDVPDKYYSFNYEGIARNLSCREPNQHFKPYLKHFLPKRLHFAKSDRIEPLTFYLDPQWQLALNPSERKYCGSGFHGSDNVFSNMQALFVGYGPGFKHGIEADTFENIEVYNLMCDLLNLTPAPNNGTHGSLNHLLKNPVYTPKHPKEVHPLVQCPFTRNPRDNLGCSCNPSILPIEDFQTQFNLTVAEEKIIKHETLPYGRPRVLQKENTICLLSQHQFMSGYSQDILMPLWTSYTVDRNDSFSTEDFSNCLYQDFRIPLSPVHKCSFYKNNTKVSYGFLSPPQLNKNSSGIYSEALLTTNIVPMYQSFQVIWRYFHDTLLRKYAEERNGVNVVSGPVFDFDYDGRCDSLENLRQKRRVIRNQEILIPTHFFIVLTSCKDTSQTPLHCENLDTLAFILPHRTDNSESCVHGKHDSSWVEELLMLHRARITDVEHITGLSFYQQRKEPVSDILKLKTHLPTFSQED
Description: Inhibition of human NPP1 transfected in COS7 cells using pNP-TMP as substrate incubated for 35 mins. The assay is classed as cell-based.

Assay [3] concerns the target T2, Ectonucleotide pyrophosphatase/phosphodiesterase family member 3 (Homo sapiens, UniProt O14638).
T2 sequence (O14638 whole entry): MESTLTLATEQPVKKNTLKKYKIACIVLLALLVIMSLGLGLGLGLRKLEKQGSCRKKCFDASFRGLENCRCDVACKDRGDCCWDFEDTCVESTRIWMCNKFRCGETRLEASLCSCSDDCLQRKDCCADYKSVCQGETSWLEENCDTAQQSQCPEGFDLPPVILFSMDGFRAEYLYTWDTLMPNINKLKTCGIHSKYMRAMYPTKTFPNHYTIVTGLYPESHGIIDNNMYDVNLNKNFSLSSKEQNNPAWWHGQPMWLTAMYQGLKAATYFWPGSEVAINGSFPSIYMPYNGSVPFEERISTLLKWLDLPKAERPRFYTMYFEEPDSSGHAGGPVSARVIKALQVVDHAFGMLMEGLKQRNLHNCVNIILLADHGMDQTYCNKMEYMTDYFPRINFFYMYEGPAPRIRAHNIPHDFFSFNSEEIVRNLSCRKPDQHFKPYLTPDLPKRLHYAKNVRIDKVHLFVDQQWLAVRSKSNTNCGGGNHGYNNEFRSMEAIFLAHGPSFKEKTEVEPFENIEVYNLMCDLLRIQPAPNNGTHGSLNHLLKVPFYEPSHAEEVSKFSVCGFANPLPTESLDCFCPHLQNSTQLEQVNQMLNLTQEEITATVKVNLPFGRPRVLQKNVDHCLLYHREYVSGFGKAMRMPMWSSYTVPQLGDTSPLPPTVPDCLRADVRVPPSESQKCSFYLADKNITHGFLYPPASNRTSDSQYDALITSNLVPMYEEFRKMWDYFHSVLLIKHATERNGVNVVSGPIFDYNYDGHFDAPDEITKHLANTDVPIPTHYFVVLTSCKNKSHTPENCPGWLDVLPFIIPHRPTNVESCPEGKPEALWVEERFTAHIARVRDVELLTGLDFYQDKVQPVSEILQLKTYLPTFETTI
The experiment in a line: Inhibition of human NPP3 transfected in COS7 cells using pNP-TMP as substrate incubated for 35 mins. In kind it is cell-based.

For assay [4], the system named is HT-29. The experiment in a line: Antiproliferative activity against human HT-29 cells assessed as reduction in cell growth at 10 uM incubated for 24 hrs by MTT assay relative to control. In kind it is functional. In short, it runs like this: as §1
(Tetrazolium assays rely on reduction of a dye to a coloured formazan, in cell work by metabolically active cells.)

In assay [5] the test system is HT-29. Description: Antiproliferative activity against human HT-29 cells assessed as reduction in cell growth incubated for 24 hrs by MTT assay. The assay is classed as functional, cell-based. The conditions noted are these: HT-29, 24 h. In outline: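 HT-29 colon cancer cells seeded per well and incubated overnight, then exposed for 24 h to serial dilutions of compound (10 mM DMSO stock diluted in medium), with doxorubicin and DMSO controls. MTT (0.5 mg/mL) added for 2 h at 37 °C, formazan dissolved in DMSO, absorbance read at 570 nm. IC50 from triplicate assays, mean ± S.E.M.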

Another assay relates to WI-38. The experiment in a line: Cytotoxicity against human WI-38 cells assessed as reduction in cell growth incubated for 24 hrs by MTT assay. Conditions: WI-38, 24 h. In kind it is cell-based. In outline:
as §1

Assay [6] has as its system MCF7. The experiment in a line: Antiproliferative activity against human MCF7 cells assessed as reduction in cell growth incubated for 24 hrs by MTT assay. The assay is classed as functional, cell-based. Conditions: MCF7, 24 h. In short, it runs like this:
as §1

For assay [7], the target named is T3, Ectonucleotide pyrophosphatase/phosphodiesterase family member 1 (Homo sapiens) (UniProt P22413).
T3 sequence (whole entry): T1 sequence (P22413 whole entry)
Description: Non-competitive inhibition of human NPP1 transfected in COS7 cells at 0.5 to 1.5 uM using pNP-TMP as substrate incubated for 35 mins by Lineweaver-Burk plot analysis. In kind it is cell-based. The conditions noted are these: dose 0.5-1.5 µM. In short, it runs like this:
(§2)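 Kinetics with pNP-TMP at 0.0, 1.25, 2.50, 5.0, 7.5 and 10.0 mM in Tris-HCl 50 mM, MgCl2 5 mM, ZnCl2 0.1 mM, pH 9.5. Incubated at 37 °C and read over 35 min at 5-min intervals. Enzyme from transfected COS-7 membrane fractions.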

Assay [8] addresses T2, Ectonucleotide pyrophosphatase/phosphodiesterase family member 3. Description: Inhibition of NPP3 (unknown origin) transfected in COS7 cells using pNP-TMP as substrate incubated for 35 mins by spectrophotometric method. The assay is classed as cell-based. In short, it runs like this:
(§3)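 Human NPP1 or NPP3 expressed in COS-7 cells by plasmid/Lipofectamine transfection, harvested 48-72 h later. Membrane fractions prepared by sonication and 300 g centrifugation, stored with 7.5% glycerol; protein measured by Bradford. Assay buffer: 50 mM Tris-HCl, 5 mM MgCl2, 0.1 mM ZnCl2, pH 9.5. Triplicates ± S.E.M.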

In assay [9] the test system is MCF7. Description: Antiproliferative activity against human MCF7 cells assessed as reduction in cell growth at 100 uM incubated for 24 hrs by MTT assay relative to control. In kind it is functional.
The target of assay [10] is T3, Ectonucleotide pyrophosphatase/phosphodiesterase family member 1 (Homo sapiens). The experiment in a line: Inhibition of human NPP1 transfected in COS7 cells at 100 uM using pNP-TMP as substrate incubated for 35 mins relative to control. In kind it is cell-based. In outline:
as §3

The target of assay [11] is T1, Ectonucleotide pyrophosphatase/phosphodiesterase family member 1. The experiment in a line: Inhibition of NPP1 (unknown origin) transfected in COS7 cells using pNP-TMP as substrate incubated for 35 mins by spectrophotometric method. The assay is classed as cell-based. In outline:
as §3

Assay [12] addresses T4, Ectonucleotide pyrophosphatase/phosphodiesterase family member 3 (Homo sapiens) (UniProt O14638).
T4 sequence (whole entry): T2 sequence (O14638 whole entry)
The experiment in a line: Inhibition of human NPP3 transfected in COS7 cells at 100 uM using pNP-TMP as substrate incubated for 35 mins relative to control. The assay is classed as cell-based. In short, it runs like this: as §3

Assay [13] has as its target T4, Ectonucleotide pyrophosphatase/phosphodiesterase family member 3 (Homo sapiens). The experiment in a line: Competitive inhibition of human NPP3 transfected in COS7 cells at 0.1 to 1 uM using pNP-TMP as substrate incubated for 35 mins by Lineweaver-Burk plot analysis. The assay is classed as cell-based. The conditions noted are these: dose 0.1-1 µM. In short, it runs like this: as §2

Calls of active or inactive are those of the source. The rule behind the calls is not given here.

In the case of `O=C(NS(=O)(=O)c1ccccc1)n1ccc2cc(Br)cnc21`, the inhibition at 10 µM is 16.8% in the assay on MCF7 [1] and 14.6% with HT-29 [4]. The IC50 was found to be 8300 nM in assay [2] and 2010 nM in assay [3].
With `COc1cccc2c1C(=O)c1c(O)c3c(c(O)c1C2=O)C[C@@](O)(C(=O)CO)C[C@@H]3O[C@H]1C[C@H](N)[C@H](O)[C@H](C)O1` [DOXORUBICIN], the half-inhibitory concentration (IC50) in the assay on HT-29 [5] was 1400 nM; in the assay with WI-38 it was 1960 nM. Moreover, the inhibition at 10 µM was 96.8% in the assay on MCF7 [1] and 94.3% in the assay on HT-29 [4].
Take `O=C(NS(=O)(=O)c1cccc([N+](=O)[O-])c1)n1ccc2cccnc21`: the inhibition at 10 µM came to 70.7% in the assay with MCF7 [1] and 18.9% in the assay with HT-29 [4]. Besides, the IC50 in the assay on WI-38 was > 20000 nM; in [2] it was 800 nM; in assay [3], 1170 nM; in the assay with MCF7 [6] it was 4700 nM. The inhibition result in assay [7] was “Active”.
As to `Oc1ccc(-c2nn(-c3cccc(NC(=S)Nc4ccccc4)c3)cc2-c2ccncc2)cc1Cl`, the 50% inhibitory concentration (IC50) in assay [8] stood at 210 nM. The inhibition at 100 µM with MCF7 [9] turned out to be 35.6%.
Turning to `Cc1ccc(S(=O)(=O)NC(=O)n2ccc3cccnc32)cc1`, the results for the inhibition at 10 µM in the assay on MCF7 [1] and with HT-29 [4] were 20.3% and 33.4%, respectively. In addition, the inhibition in assay [10] amounted to 47.9%. For the same compound, in [3], 3720 nM corresponded to half-maximal inhibition (IC50).
For `COc1ccc(-c2nn(-c3cccc(NS(=O)(=O)c4ccc(C)cc4)c3)cc2-c2ccncc2)cc1Cl`, the inhibition at 100 µM in the assay on MCF7 [9] was found to be 40.3%. The IC50 in assay [11] was determined as 180 nM.
Take `O=C(NS(=O)(=O)c1ccccc1)n1ccc2c(Cl)ccnc21`: the inhibition at 10 µM is 3.32% in the assay with MCF7 [1] and 47.6% with HT-29 [4]. Besides, the figures for the half-maximal inhibitory concentration (IC50) in assay [2] and in assay [3] were 1080 nM and 26100 nM, respectively.
Take `O=C(NS(=O)(=O)c1ccc2ccccc2c1)n1ccc2cccnc21`: the inhibition at 10 µM with MCF7 [1] amounted to 1.9%; in the assay with HT-29 [4], 16.2%. Moreover, the inhibition in assay [12] is 44.1%; in [10] it was 48.6%.
Regarding `O=C(NS(=O)(=O)c1ccc2ccccc2c1)n1ccc2cc(Br)cnc21`, the results for the inhibition at 10 µM in the assay on MCF7 [1] and with HT-29 [4] were 28.8% and 60.1%, respectively. In addition, the half-maximal inhibitory concentration (IC50) was 178000 nM in assay [2] and 25300 nM in [3].
For `O=C(NS(=O)(=O)c1ccc(Cl)cc1)n1ccc2cccnc21` the same measures were 33.5%, 54.4%, 10400 nM and 880 nM.
Turning to `CN(C)c1ccnc2c1ccn2C(=O)NS(=O)(=O)c1ccccc1`, the inhibition at 10 µM with MCF7 [1] was 26.9%; in the assay on HT-29 [4] it was 17.6%. Besides, the IC50 in assay [2] amounted to 2770 nM; in assay [3], 550 nM. Moreover, the inhibition entry in assay [13] is “Active”.
Turning to `O=C(NS(=O)(=O)c1ccc2ccccc2c1)n1ccc2c(Cl)ccnc21`, the inhibition at 10 µM in the assay on MCF7 [1] came to 28.6%; in the assay on HT-29 [4], 58.2%. Further, the results for the IC50 in assay [2] and in assay [3] were 3290 nM and 1310 nM, respectively.
As for `Cc1ccc(S(=O)(=O)NC(=O)n2ccc3c(N(C)C)ccnc32)cc1`, the inhibition at 10 µM in the assay with MCF7 [1] is 5.6%; with HT-29 [4], 21.4%. For the same compound, the inhibition in assay [12] was 45.7%; in assay [10], 41.5%.
For `O=C(NS(=O)(=O)c1cccc([N+](=O)[O-])c1)n1ccc2cc(Br)cnc21`, the inhibition at 10 µM in the assay on MCF7 [1] came out at 43%; in the assay on HT-29 [4], 58.5%. The half-maximal inhibitory concentration (IC50) worked out at 1150 nM in assay [2] and 2130 nM in assay [3].
As for `O=C(NS(=O)(=O)c1ccccc1)n1ccc2cccnc21`, the inhibition at 10 µM in the assay with MCF7 [1] turned out to be 18.9%; with HT-29 [4], 23.6%. The compound also yielded an IC50 in [2] of 4500 nM. Moreover, in assay [12], the inhibition was 37.5%.

The inhibition is the relative decrease from the control value, in per cent. In general, IC50 refers to the concentration needed to halve the response being measured.
